Results: ChEMBL document CHEMBL4152389, “Discovery of Novel, Drug-Like Ferroptosis Inhibitors with in Vivo Efficacy” (J Med Chem, 2018)
≈ marks a conversion by molar mass, not a printed value. One block for each compound: values may come before it. Calls of active or inactive are those of the source. No cut-off for these calls is given here.

Tests used:
[1] = Kinetic solubility in PBS at pH 7.4 after 2 hrs by turbidimetric method; type: physicochemical; details: read-out: Kinetic_solubility
Summary of the method: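 Kinetic solubility by turbidity (UV/VIS reading); final compound 3.125–200 μM, from 4 μL DMSO solution in 196 μL 10 mM PBS pH 7.4.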

IMR-32 [2] = assay: Inhibition of erastin-induced ferroptosis in human IMR32 cells preincubated for 1 hr followed by erastin stimulation and measured after 13 hrs by sytox green-based fluorescence assay; type: functional, cell-based
Summary of the method: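 IMR-32 neuroblastoma cells seeded at 25,000/well, next day pretreated 1 h in triplicate with 1/3 dilution series (5 μM to 0.68 nM) plus Sytox Green 1.6 μM, then erastin 10 μM.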

Mus musculus [3] = assay: In vivo inhibition of iron sulphate-induced ferroptosis in C57BL/6N mouse assessed as LDH levels in plasma at 20 umol/kg, iv administered 15 mins prior to acute iron poisoning and measured after 2 hrs (reference value: 3572 +/- 185 U/L); type: functional
[4] = Metabolic stability in human plasma assessed as compound recovery at 50 uM after 6 hrs by LC/MS/MS analysis; type: ADME, cell-free; details: read-out: Drug recovery
Summary of the method: (§1)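 Compound incubated in human, rat or mouse plasma; percentage of remaining parent compound determined after 6 h.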

[5] = Metabolic stability in rat plasma assessed as compound recovery at 50 uM after 6 hrs by LC/MS/MS analysis; type: ADME, cell-free; details: read-out: Drug recovery; summary of the method: as §1
[6] = Half life in human liver microsomes at 10 uM in presence of NADPH regenerating system by LC/MS/MS analysis; type: ADME, microsome
Summary of the method: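 Incubation with human liver microsomes; metabolism by CYP450 and other NADP-dependent enzymes monitored and expressed as half-life (h).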

IMR-32 [7] = assay: Inhibition of ferrous ammonium sulphate-induced ferroptosis in human IMR32 cells preincubated for 1 hr followed by ferrous ammonium sulphate stimulation and measured after 13 hrs by sytox green-based fluorescence assay
[8] = Metabolic stability in mouse plasma assessed as compound recovery at 50 uM after 6 hrs by LC/MS/MS analysis; type: ADME, cell-free; details: read-out: Drug recovery; summary of the method: as §1
[9] = Intrinsic clearance in rat liver microsomes at 50 uM after 15 mins to 24 hrs by LC/MS/MS analysis; type: ADME, microsome; details: read-out: CLH
Summary of the method: (§2)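 Intrinsic clearance calculated from measured microsomal half-life in human, mouse or rat liver microsomes, accounting for protein concentration and incubation volume with species-specific parameters.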

[10] = Intrinsic clearance in mouse liver microsomes at 50 uM after 15 mins to 24 hrs by LC/MS/MS analysis; type: ADME, microsome; details: read-out: CLH; summary of the method: as §2
[11] = Intrinsic clearance in human liver microsomes at 50 uM after 15 mins to 24 hrs by LC/MS/MS analysis; type: ADME, microsome; details: read-out: CLH; summary of the method: as §2
Mus musculus [12] = assay: Toxicity in wild type mouse assessed as AST levels in plasma at 20 umol/kg, ip administered daily for 4 weeks measured at day 28 (reference value: 110 +/- 8 U/L); type: organism-based; details: in vivo, 672 h
Mus musculus [13] = assay: Toxicity in wild type mouse assessed as ALT levels in plasma at 20 umol/kg, ip administered daily for 4 weeks measured at day 28 (reference value: <25 U/L); type: organism-based; details: in vivo, 672 h
Mus musculus [14] = assay: Toxicity in wild type mouse assessed as body temperature at 20 umol/kg, ip administered daily for 4 weeks measured during compound dosing (reference value: 37 +/- 0.6 degreeC); type: organism-based; details: in vivo, 672 h
Mus musculus [15] = assay: Toxicity in wild type mouse assessed as CK levels in plasma at 20 umol/kg, ip administered daily for 4 weeks measured at day 28 (reference value: 1501 +/- 196 U/L); type: organism-based; details: in vivo, 672 h
Mus musculus [16] = assay: Toxicity in wild type mouse assessed as relative gain in body weight at 20 umol/kg, ip administered daily for 4 weeks measured during compound dosing (reference value: 14.8 +/- 3.4%); type: organism-based; details: in vivo, 672 h
Mus musculus [17] = assay: Toxicity in wild type mouse assessed as creatinine levels in plasma at 20 umol/kg, ip administered daily for 4 weeks measured at day 28 (reference value: <0.2 mg/dl); type: organism-based; details: in vivo, 672 h
[18] = Plasma concentration in Wistar rat at 5 mg/kg, iv after 0.083 to 24 hrs by UPLC-MS analysis; type: ADME, organism-based; details: in vivo
Summary of the method: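 Single iv 5 mg/kg to three male Wistar rats; blood sampled at 0.083, 0.25, 0.5, 1, 2, 4 and 24 h; plasma drug measured by UPLC–tandem quadrupole MS, detection limit 53.1 ng/mL.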

Mus musculus [19] = assay: Toxicity in wild type mouse assessed as troponin levels in plasma at 20 umol/kg, ip administered daily for 4 weeks measured at day 28 (reference value: 0.041 +/- 0.005 ug/l); type: organism-based; details: in vivo, 672 h
Mus musculus [20] = assay: Toxicity in wild type mouse assessed as urea levels in plasma at 20 umol/kg, ip administered daily for 4 weeks measured at day 28 (reference value: 42 +/- 2 mg/dl); type: organism-based; details: in vivo, 672 h
Mus musculus [21] = assay: Toxicity in wild type mouse assessed as LDH levels in plasma at 20 umol/kg, ip administered daily for 4 weeks measured at day 28 (reference value: 227 +/- 18 U/L); type: organism-based; details: in vivo, 672 h

SMILES: Cl.Nc1cc(S(=O)(=O)NCCN2CCNCC2)ccc1NC1CCCCC1
solubility kinetic at 2 h [1]: > 200 µM
IC50 (IMR-32 [2]): 296 nM

SMILES: CCOC(=O)c1ccc(NC2CCCCC2)c(N)c1
Activity (Mus musculus [3]): 2898 U/L
remaining at 6 h, 50 µM [4]: 47.3%
remaining at 6 h, 50 µM [5]: 1.1%
half-life at 10 µM [6]: 6.54 min
inhibition (IMR-32 [7]): Active
remaining at 6 h, 50 µM [8]: 0%
solubility kinetic at 2 h [1]: > 200 µM
IC50 (IMR-32 [2]): 33 nM

SMILES: Nc1cc(S(=O)(=O)NCCN2CCOCC2)ccc1NC1CCCCC1
solubility kinetic at 2 h [1]: > 200 µM
IC50 (IMR-32 [2]): 448 nM

SMILES: CNCCNS(=O)(=O)c1ccc(NC2CCCCC2)c(N)c1.Cl
solubility kinetic at 2 h [1]: > 200 µM
IC50 (IMR-32 [2]): 214 nM

SMILES: Cl.NCCNS(=O)(=O)c1ccc(NC2CCCCC2)c(N)c1
solubility kinetic at 2 h [1]: > 200 µM
IC50 (IMR-32 [2]): 306 nM

SMILES: CN1CCN(CCNS(=O)(=O)c2ccc(NC3CCCCC3)c(N)c2)CC1
solubility kinetic at 2 h [1]: > 200 µM
IC50 (IMR-32 [2]): 236 nM

SMILES: Cl.O=S(=O)(NCCN1CCNCC1)c1ccc(NC2CCCCC2)c(NCc2ccccc2)c1
CLint scaled at 50 µM [9]: 3.4 mL/min/kg
Activity (Mus musculus [3]): 2346 U/L
Activity (Mus musculus [12]): 123 U/L
remaining at 6 h, 50 µM [4]: 84.2%
remaining at 6 h, 50 µM [5]: 85.8%
inhibition (IMR-32 [7]): Active
Activity (Mus musculus [13]): < 25 U/L
remaining at 6 h, 50 µM [8]: 100%
T (Mus musculus [14]): 37 °C
Activity (Mus musculus [15]): 1865 U/L
Activity (Mus musculus [16]): 10.4%
solubility kinetic at 2 h [1]: > 200 µM
Activity (Mus musculus [17]): < 0.2 mg/dL
Cp [18]: < 53.1 ng/mL
Activity (Mus musculus [19]): 0.044 µg/L
CLint scaled at 50 µM [10]: 18 mL/min/kg
IC50 (IMR-32 [2]): 10 nM
Activity (Mus musculus [20]): 43 mg/dL
Activity (Mus musculus [21]): 263 U/L
CLint scaled at 50 µM [11]: 1.1 mL/min/kg

SMILES: O=S(=O)(NCCN1CCOCC1)c1ccc(NC2CCCCC2)c(NCc2ccccc2)c1
CLint scaled at 50 µM [9]: 326 mL/min/kg
remaining at 6 h, 50 µM [4]: 100%
remaining at 6 h, 50 µM [5]: 100%
remaining at 6 h, 50 µM [8]: 100%
solubility kinetic at 2 h [1]: 50 to 100 µM (≈ 23.6 to 47.3 µg/mL)
CLint scaled at 50 µM [10]: 1220 mL/min/kg
IC50 (IMR-32 [2]): 24 nM
CLint scaled at 50 µM [11]: 22.6 mL/min/kg

SMILES: CN(C)CCNS(=O)(=O)c1ccc(NC2CCCCC2)c(N)c1
solubility kinetic at 2 h [1]: > 200 µM
IC50 (IMR-32 [2]): 160 nM

Continued, in another order:

solubility kinetic at 2 h [1]: > 200 µM
SMILES: CN(C)CCNS(=O)(=O)c1ccc(NC2CCCCC2)c(NCc2ccccc2)c1
IC50 (IMR-32 [2]): 554 nM

solubility kinetic at 2 h [1]: > 200 µM
SMILES: CN1CCN(CCNS(=O)(=O)c2ccc(NC3CCCCC3)c(NCc3ccncc3)c2)CC1
IC50 (IMR-32 [2]): 1520 nM

solubility kinetic at 2 h [1]: > 200 µM
SMILES: CN1CCN(CCNS(=O)(=O)c2ccc(NC3CCCCC3)c(NCc3ccccc3)c2)CC1
IC50 (IMR-32 [2]): 1070 nM

solubility kinetic at 2 h [1]: > 200 µM
SMILES: COCCNS(=O)(=O)c1ccc(NC2CCCCC2)c(N)c1
IC50 (IMR-32 [2]): 492 nM

CLint scaled at 50 µM [9]: 27.4 mL/min/kg
remaining at 6 h, 50 µM [4]: 100%
remaining at 6 h, 50 µM [5]: 100%
remaining at 6 h, 50 µM [8]: 100%
solubility kinetic at 2 h [1]: > 200 µM
CLint scaled at 50 µM [10]: 4.8 mL/min/kg
CLint scaled at 50 µM [11]: 1.3 mL/min/kg
SMILES: Cl.NCCNS(=O)(=O)c1ccc(NC2CCCCC2)c(NCc2ccccc2)c1
Activity (Mus musculus [3]): 2293 U/L
inhibition (IMR-32 [7]): Active
IC50 (IMR-32 [2]): 12 nM

solubility kinetic at 2 h [1]: 25 to 50 µM (≈ 10.4 to 20.9 µg/mL)
SMILES: COCCNS(=O)(=O)c1ccc(NC2CCCCC2)c(NCc2ccccc2)c1
IC50 (IMR-32 [2]): 22 nM

solubility kinetic at 2 h [1]: > 200 µM
SMILES: CNCCNS(=O)(=O)c1ccc(NC2CCCCC2)c(NCc2ccncc2)c1.Cl
IC50 (IMR-32 [2]): 157 nM

solubility kinetic at 2 h [1]: > 200 µM
SMILES: CN(C)CCNS(=O)(=O)c1ccc(NC2CCCCC2)c(NCc2ccncc2)c1
IC50 (IMR-32 [2]): 1560 nM

solubility kinetic at 2 h [1]: > 200 µM
SMILES: Cl.O=S(=O)(NCCN1CCNCC1)c1ccc(NC2CCCCC2)c(NCc2ccncc2)c1
IC50 (IMR-32 [2]): 442 nM

solubility kinetic at 2 h [1]: > 200 µM
SMILES: COCCNS(=O)(=O)c1ccc(NC2CCCCC2)c(NCc2ccncc2)c1
IC50 (IMR-32 [2]): 97 nM

CLint scaled at 50 µM [9]: 161 mL/min/kg
remaining at 6 h, 50 µM [4]: 90.3%
remaining at 6 h, 50 µM [5]: 65.8%
remaining at 6 h, 50 µM [8]: 100%
solubility kinetic at 2 h [1]: > 200 µM
CLint scaled at 50 µM [10]: 139 mL/min/kg
CLint scaled at 50 µM [11]: 1.7 mL/min/kg
SMILES: CNCCNS(=O)(=O)c1ccc(NC2CCCCC2)c(NCc2ccccc2)c1.Cl
Activity (Mus musculus [3]): 2093 U/L
inhibition (IMR-32 [7]): Active
IC50 (IMR-32 [2]): 3 nM

solubility kinetic at 2 h [1]: 100 to 200 µM
SMILES: Cl.NCCNS(=O)(=O)c1ccc(NC2CCCCC2)c(NCc2ccncc2)c1
IC50 (IMR-32 [2]): 112 nM

solubility kinetic at 2 h [1]: > 200 µM
SMILES: O=S(=O)(NCCN1CCOCC1)c1ccc(NC2CCCCC2)c(NCc2ccncc2)c1
IC50 (IMR-32 [2]): 191 nM
